# An excerpt weighted towards active compounds, which were near 1.8% of everything screened.
# ARNT-TACC3 inh = ARNT/TACC3 interaction disruption. AlphaScreen His-ARNT PAS-B/GST-TACC3 binding, luminescence; TACC3 fragment carries E629A point mutation. actives 0.66% (n = 390,000). Q9Y6A5. inhibition, % at 9.99 µM. AID 623870;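 active = mean inhibition of replicates at least 50% and at least half of replicates each reaching 50%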
# CAL PDZ FP-1 = inhibitors of human CAL PDZ peptide binding. Q9HD26. purified CAL PDZ, TMR-peptide fluorescence polarization, 1 h. inhibition, % at 24.9 µM. actives 0.92% (n = 300,000);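 active = mean inhibition of at least 30% with at least half of replicates also reaching 30%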
# GRK2 inh = human GRK2 inhibition via aptamer displacement; bead flow cytometry, FAM-aptamer displacement from GRK2; AID 488847; inhibition of aptamer binding, % at 10 µM; P25098; actives 0.59% (n = 330,000);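 active = inhibition of aptamer binding above 40%, roughly 3 SD of noise, on plates passing a quality check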;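 note: median bead fluorescence of bound FAM aptamer so fluorescent compounds give negative values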
# Target sequence (P25098 whole entry, looked up): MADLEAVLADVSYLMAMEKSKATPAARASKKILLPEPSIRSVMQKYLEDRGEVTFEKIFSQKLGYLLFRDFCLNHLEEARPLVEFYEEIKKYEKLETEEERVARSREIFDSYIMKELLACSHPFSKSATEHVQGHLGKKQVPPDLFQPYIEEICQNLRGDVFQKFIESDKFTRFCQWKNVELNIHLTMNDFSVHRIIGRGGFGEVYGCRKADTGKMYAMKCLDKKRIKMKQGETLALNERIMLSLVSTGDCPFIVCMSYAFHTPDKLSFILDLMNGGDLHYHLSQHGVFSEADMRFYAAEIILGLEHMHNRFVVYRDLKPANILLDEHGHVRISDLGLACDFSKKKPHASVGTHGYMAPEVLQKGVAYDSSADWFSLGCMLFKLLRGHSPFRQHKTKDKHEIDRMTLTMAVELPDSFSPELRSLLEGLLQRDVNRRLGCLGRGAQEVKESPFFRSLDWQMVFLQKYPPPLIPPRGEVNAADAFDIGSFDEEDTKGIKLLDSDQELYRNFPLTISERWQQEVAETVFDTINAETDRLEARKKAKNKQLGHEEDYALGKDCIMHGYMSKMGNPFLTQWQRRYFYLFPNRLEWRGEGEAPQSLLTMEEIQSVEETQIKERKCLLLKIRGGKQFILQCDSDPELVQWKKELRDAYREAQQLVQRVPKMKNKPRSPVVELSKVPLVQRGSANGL
# CAL PDZ FP-2 = blocks peptide binding to human CAL PDZ domain; Q9HD26; purified CAL PDZ, TMR-peptide fluorescence polarization, 1 h; inhibition, % at 20 µM; actives 0.02% (n = 330,000);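 active = highest replicate inhibition of at least 40%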
#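 Material: tagged CAL PDZ protein CerCALP, purified; buffer or medium: sodium phosphate/NaCl buffer pH 7.4 with TCEP, IgG, Thesit; also added: fluorescent TMR peptide probe; schedule: 1 h incubation at room temperature before polarization reading; technique: fluorescence polarization from S- and P-plane intensities, G-factor corrected; control set: unlabelled peptide and DMSO controls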
# DDE Tn7 FP inh = disrupts Tn7 cyclic peptide binding to fibrin D-Dimer-E complex. P02675. FP displacement of FITC-Tn7 peptide from fibrin DD(E); 0% = median of compound wells per plate. inhibition, % at 8.3 µM. actives 0.13% (n = 370,000);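 active = inhibition above the mean of compounds falling within the control limits plus 3 SD of them, cut at about 14% in these data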
#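 Assay system: human fibrin DD(E) protein / Input: 2 µM fibrin DD(E) / Benchmarks: high control of 10 µM Aha-Tn7 peptide / Measured by: fluorescence polarization of the labelled Tn7 tracer / Medium: Tris buffer with calcium and detergent, pH 7.8 / Timing: 10 min compound pre-incubation, 3 h probe incubation at room temperature / Repeats: one replicate per compound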
# DDE Tn6 FP inh = DD(E)-Tn6 binding inhibition, primary FP screen. P02675. AID 720509. actives 0.21% (n = 370,000). Fibrin DD(E) TRITC-Tn6 fluorescence polarization displacement. inhibition, % at 8.3 µM;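 active = inhibition above a per-campaign cutoff: mean of compounds within control limits plus 3 SD, cut at about 15% in these data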
# AlphaScreen ctr = interferes with AlphaScreen signal, flagging false ARNT-TACC3 hits; actives 50% (n = 1,200); AC50, µM (titrated, usually from 68 µM); His-ARNT PASB-GST AlphaScreen artifact counter-screen, luminescence; shares compounds with ARNT-TACC3 inh; AID 651705;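 active = every separate test run was called active for a drop in luminescence, with AC50 within twice the top valid dose, actives reach about 71 µM in these data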
# A number is an active result; i = inactive; nt = no result given; + = active, no number.
SMILES,ARNT-TACC3 inh,CAL PDZ FP-1,GRK2 inh,CAL PDZ FP-2,DDE Tn7 FP inh,DDE Tn6 FP inh,AlphaScreen ctr
CCOC(=O)C1(C)C=C(Nc2ccc(OC)cc2)C(=O)N1c1ccc(OC)cc1 (stereo not drawn),i,i,i,i,i,i,nt
COc1ccc(-c2cnc3c(c2)C(=O)N([C@H](C)CO)C[C@H](C)[C@H](CN(C)Cc2cccnc2)O3)cc1,104,nt,nt,nt,nt,nt,i
c1ccc(-c2nnc(Nc3nc(-c4ccccn4)nnc3-c3ccccc3)s2)cc1,nt,nt,nt,nt,nt,nt,4.1µM
N#Cc1ccc(Cn2ccc3ccc(-c4ccc5ccn(C(=O)C6CC6)c5c4)cc32)cc1,nt,nt,nt,nt,i,i,nt
CC1CCC/C(=C\Nc2ccc3c(c2)OCO3)C1=O (stereo not drawn),i,i,i,i,i,i,nt
O=C(COC(=O)c1ccc(F)cc1F)Nc1cccnc1Cl,i,i,i,i,i,i,nt
CCN(CC)S(=O)(=O)c1ccc(NN)nc1,56,i,i,i,i,i,45µM
C[C@@H]1CN([C@@H](C)CO)C(=O)c2cc(NS(=O)(=O)c3ccc(F)cc3)ccc2O[C@@H](C)CCCCO[C@@H]1CN(C)S(=O)(=O)c1ccccc1,i,nt,nt,nt,nt,nt,nt
O=C(CCN1C(=O)c2ccccc2C1=O)NCc1ccccc1,i,i,i,i,i,i,nt
C[C@@H]1CN([C@H](C)CO)S(=O)(=O)c2ccc(C#CC3(O)CCCC3)cc2O[C@H]1CN(C)C,i,nt,nt,nt,nt,nt,nt
O=C(O)COc1ccccc1/C=N/NC(=O)c1cc(-c2ccc(Cl)cc2)nc2ccccc12,41,i,i,i,i,i,56µM
CN1CCc2c(sc3c2C(=O)NC(c2ccccn2)N3)C1 (stereo not drawn),+,i,i,i,i,28,68µM
CCCCCC(=O)Nc1ccc(S(=O)(=O)Nc2cc(OC)nc(OC)n2)cc1,i,i,i,i,i,i,nt
C[C@H](CO)N1C[C@H](C)[C@@H](CN(C)Cc2ccncc2)Oc2ccc(NS(=O)(=O)c3cn(C)cn3)cc2C1=O,i,nt,nt,nt,nt,nt,nt
COc1ccccc1Nc1nc(N)nc(CN2CCN(Cc3ccccc3)CC2)n1,i,i,i,i,i,i,nt
CO[C@@H]1CN(C)C(=O)c2cc(NC(=O)c3ccccc3)ccc2OC[C@@H](C)N(C(=O)C2CC2)C[C@H]1C,12,nt,nt,nt,nt,nt,i
COc1ccc(S(=O)(=O)Nc2ccc3c(c2)CC(=O)N([C@@H](C)CO)C[C@H](C)[C@@H](CN(C)Cc2ccncc2)O3)cc1,i,nt,nt,nt,nt,nt,nt
C[C@@H]1CN([C@H](C)CO)C(=O)c2cc(NC(=O)C3CCCCC3)ccc2O[C@@H](C)CCCCO[C@@H]1CN(C)Cc1ccncc1,i,nt,nt,nt,nt,nt,nt
COc1ccc(C)cc1NC(=O)CSc1ccc(-c2ccccn2)nn1,54,i,i,i,i,i,19µM
CCOC(=O)CSc1nnc(CSc2nc3sc4c(c3c(=O)[nH]2)CCC4)n1-c1ccccc1,i,i,i,i,i,i,nt
CC(C)NC(=O)N1[C@H](CO)[C@@H]2c3ccccc3NC[C@@H]21,+,nt,nt,nt,nt,nt,i
CCOc1ccc(NC(=O)CC(NCc2ccccn2)C(=O)O)cc1 (stereo not drawn),65,i,i,i,i,i,6.1µM
Cc1ccc[n+](CC(=O)c2ccccc2)c1,nt,nt,i,nt,nt,nt,nt
O=C(C[C@H]1C=C[C@@H](NC(=O)Nc2ccc3c(c2)OCO3)[C@H](CO)O1)NCc1ccc(Cl)cc1,24,nt,nt,nt,nt,nt,i
COc1ccc2cc(S(=O)(=O)N3CCN(C)CC3)ccc2c1,nt,i,i,i,i,i,nt
SMILES,ARNT-TACC3 inh,CAL PDZ FP-1,GRK2 inh,CAL PDZ FP-2,DDE Tn7 FP inh,DDE Tn6 FP inh,AlphaScreen ctr
COc1ccc(NC(=O)N[C@H]2CC[C@@H](CCn3cc(-c4ccccn4)nn3)O[C@H]2CO)cc1,65,nt,nt,nt,nt,nt,40µM
Oc1c(CN2CCN(c3ccccc3)CC2)cc(Br)c2cccnc12,59,i,i,i,i,i,2.4µM
C[C@@H]1CN([C@H](C)CO)C(=O)c2cc(N(C)C)ccc2O[C@@H](C)CCCCO[C@@H]1CN(C)Cc1ccc2c(c1)OCO2,57.2,nt,nt,nt,nt,nt,57.5µM
O=C(Nc1ccc2c(c1)OCO2)c1ccc2c(c1)OCO2,52,i,i,i,i,i,i
C[C@H]1CN([C@@H](C)CO)C(=O)c2cc(C3=CCCC3)cnc2O[C@H]1CN(C)C(=O)c1ccc(F)cc1,i,nt,nt,nt,nt,nt,nt
C[C@@H]1CN([C@@H](C)CO)C(=O)c2cc(NS(=O)(=O)c3cn(C)cn3)ccc2O[C@H]1CN(C)C(=O)Nc1ccc(C(F)(F)F)cc1,i,nt,nt,nt,nt,nt,nt
COc1ccc(-c2cnc3c(c2)C(=O)N([C@@H](C)CO)C[C@H](C)[C@@H](CN(C)Cc2cccnc2)O3)cc1,108,nt,nt,nt,nt,nt,i
CC(=O)NC(c1ccccc1)c1cc([N+](=O)[O-])c2cccnc2c1O (stereo not drawn),i,i,i,i,i,i,nt
O=C(C[C@H]1C=C[C@H](NS(=O)(=O)c2ccc(F)cc2)[C@H](CO)O1)N1CCN(c2ccccc2)CC1,52,nt,nt,nt,nt,nt,i
Cc1ccc(C2CCN(C(=S)Nc3cccc(C)c3)C2)cc1 (stereo not drawn),58,i,i,i,i,i,i
Cc1c(Br)c(C(=O)N2CCc3ccccc32)nn1C,i,i,i,i,i,i,nt
COc1ccc(-c2cnc3c(c2)C(=O)N([C@@H](C)CO)C[C@@H](C)[C@@H](CN(C)Cc2cccnc2)O3)cc1,85,nt,nt,nt,nt,nt,i
Clc1nssc1=Nc1nncs1,36,i,i,i,i,i,i
CCOC(=O)CC(NC(=O)Cc1ccc(F)cc1)c1ccccc1Cl (stereo not drawn),22,i,i,i,i,i,i
COCCCN=Cc1c(-c2ccccc2)[nH]n(-c2nc3ccccc3s2)c1=O,58,i,i,i,i,i,i
O=C(COC(=O)c1c[nH]c2ccccc12)Nc1ccccc1,i,i,i,i,i,i,nt
O=c1c2ccccc2c(=O)n(-c2ccccc2)n1CCCCBr,nt,nt,i,nt,i,i,nt
COc1ccc(CNC(=O)C2CCCN(S(=O)(=O)c3cccc4nsnc34)C2)cc1 (stereo not drawn),i,i,i,i,i,i,nt
O=c1[nH]cnc2c1C(c1ccccc1[N+](=O)[O-])c1c(nc[nH]c1=O)O2,50,i,i,i,i,i,i
COc1ccccc1N1CCN(Cc2ccc(O)c3ncccc23)CC1,70,nt,i,i,i,i,2.8µM
O=c1[nH]c2ccccc2nc1-c1nnnn1Cc1ccccc1,nt,nt,nt,nt,i,i,nt
O=C(Cn1cnc([N+](=O)[O-])n1)N/N=C/c1cc(Cl)ccc1O,58,i,i,i,i,i,70µM
